Cneo AK release: Cryptococcus neoformans cell lysis inducers, primary screen, AK release luminescence, single concentration | lysis activity, % at 15 µM | 360,000 tested, 0.2% active | C. neoformans lysis, adenylate kinase release luminescence, 4 h; normalised: neutral wells 0, clomiphene wells 100;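 active = mean lysis activity across replicates of at least 80%, whatever share of replicates individually reach that level; inactive = mean lysis activity below 80%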
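Schedule: static 4 h at 37 °C with compound, 1 h detection; system: C. neoformans cells; benchmarks: Clomiphene as positive control; buffer or medium: fresh YPD medium; measure: luminescence rise reflecting yeast cell lysis; measured by: luminescent adenylate kinase detection reagent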
ERp5 inh: inhibitors of ERp5-driven insulin aggregation, primary screen, biochemical, turbidity, absorbance 650 nm, single point; 90 min; inhibition, % at 9.99 µM; 350,000 tested, 0.05% active; AID 651711, 2012;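 active = mean replicate inhibition above about 25%, with every replicate also reaching it, limit read from the data, passing the limit was not always enough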
Target sequence (Q15084 whole entry, looked up): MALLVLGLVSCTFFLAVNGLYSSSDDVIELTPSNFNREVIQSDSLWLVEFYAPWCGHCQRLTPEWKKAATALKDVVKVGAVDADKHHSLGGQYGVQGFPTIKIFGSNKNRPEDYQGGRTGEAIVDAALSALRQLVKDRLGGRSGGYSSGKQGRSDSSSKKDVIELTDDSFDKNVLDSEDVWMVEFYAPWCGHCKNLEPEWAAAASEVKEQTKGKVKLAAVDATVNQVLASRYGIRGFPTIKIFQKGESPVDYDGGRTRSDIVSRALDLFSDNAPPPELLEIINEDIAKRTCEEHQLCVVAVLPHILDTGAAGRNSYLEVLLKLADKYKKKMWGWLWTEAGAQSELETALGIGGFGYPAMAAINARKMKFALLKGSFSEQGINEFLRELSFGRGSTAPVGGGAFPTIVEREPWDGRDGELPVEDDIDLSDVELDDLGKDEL
Statin myotox sup: suppressors of statin myotoxicity in C2C12 myotubes, primary screen, cell-based, single point, plate reader; 330,000 tested, 0.78% active; C2C12 myotubes + simvastatin, ATP luminescence, 48 h; scaled: DMSO 0, geranylgeraniol control 100; rescue of ATP level, % at 7.49 µM;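 active = mean ATP rescue above about 67%, or every replicate alone reaching that limit, limit read from the data, passing the limit was not always enough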;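 note: myotubes were challenged with 10 µM simvastatin during compound exposure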
DENV2 CPE: inhibitors of DENV2 cytopathic effect, primary screen, cell-based, plate reader, single concentration | AID 651640, 2012 | DENV2-infected cells, cytopathic effect rescue | 350,000 tested, 1.7% active | CPE inhibition, % at 9.99 µM; in the data active = CPE inhibition above about 20%, passing the limit was not always enough; tested in BHK-21 cells;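 note: 0% = median of neutral control wells and 100% = median of positive control wells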
CFTR F508del cor: F508del CFTR correction, initial screen, CFBE line, single point; 350,000 tested, 0.36% active; activity (quench increase), % at 7.58 µM; CFBE cells, YFP halide quenching; stimulated with forskolin plus potentiator P3; % fluorescence drop versus neutral controls;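 active = mean added fluorescence quench of at least 8% versus neutral control, with both replicates also reaching 8%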;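 note: cells transiently co-express mutant CFTR-F508del with the halide-sensitive YFP; corrector assay measuring rescue of mutant channel to the surface after 24 h compound exposure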
PDI inh: inhibitors of human PDI, primary screen, biochemical, turbidity, single point, plate reader | Protein disulfide-isomerase (Homo sapiens), P07237 | PDI insulin aggregation turbidity, A650, 90 min | inhibition, % at 10 µM | 350,000 tested, 0.052% active | AID 588391, 2011;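 active = mean inhibition across replicates of 30% or more, whatever share of single replicates reach that level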
Active calls of the source: *. The list is not random: actives were taken first. Their share in the collection is about 2.3%.

For C[C@H]1CCCCO[C@H](CN(C)C(=O)c2ccccc2)[C@@H](C)CN([C@@H](C)CO)C(=O)c2cc(NC(=O)CCC(F)(F)F)ccc2O1 the results were Cneo AK release -8.3, ERp5 inh -2.7, DENV2 CPE 18.6 and CFTR F508del cor 0.2.
For C[C@@H]1CCCCO[C@H](CN(C)Cc2ccc(Cl)c(Cl)c2)[C@@H](C)CN([C@H](C)CO)C(=O)c2cc(NS(=O)(=O)c3ccccc3)ccc2O1 the results were Cneo AK release -0.9, ERp5 inh -3.1, DENV2 CPE 32.1* and CFTR F508del cor 4.3.
Screening O=C(Nc1cccc(F)c1)N1[C@@H]2CNC[C@H]1C2c1ccc(-c2cccc(F)c2)cc1 (stereo not given in full) returned ERp5 inh -1.2, DENV2 CPE 0.2 and CFTR F508del cor -6.0.
`CCS(=O)(=O)N1CCCCN2[C@H](CO)[C@H](c3ccc(-c4ccc(C(=O)N(C)C)cc4)cc3)[C@@H]2C1` gave Cneo AK release 5.4, ERp5 inh -2.0, Statin myotox sup 3.7, DENV2 CPE -5.3 and CFTR F508del cor 0.2.
For Cc1ccc(S(=O)(=O)Nc2ccc3c(c2)C(=O)N([C@H](C)CO)C[C@H](C)[C@@H](CN(C)C(=O)NC2CCCCC2)OCCCC[C@H](C)O3)cc1 the results were Cneo AK release 2.3, ERp5 inh 0.4, DENV2 CPE 3.0 and CFTR F508del cor 0.5.
For COc1ccc(NC(=O)N(C)C[C@@H]2Oc3ccc(NC(=O)c4ccncc4)cc3CC(=O)N([C@@H](C)CO)C[C@@H]2C)cc1 the results were Cneo AK release -4.2, ERp5 inh inconclusive, Statin myotox sup 9.4, DENV2 CPE 28.4* and CFTR F508del cor 0.5.
`C[C@@H]1CN([C@@H](C)CO)C(=O)c2cc(NC(=O)Nc3ccc4c(c3)OCO4)ccc2O[C@@H](C)CCCCO[C@@H]1CN(C)C(=O)c1ccccc1` gave Cneo AK release -2.4, ERp5 inh 0.1, DENV2 CPE 10.6 and CFTR F508del cor -0.6.
`CCCCC/C=C\C/C=C\C/C=C\CCCCC(=O)O` gave Cneo AK release -2.1, ERp5 inh 2.1, Statin myotox sup 1.0, DENV2 CPE -0.2, CFTR F508del cor 9.0* and PDI inh 3.0.
CN1CCN(C(=O)c2ccc3c(c2)S(=O)(=O)c2ccccc2C3=O)CC1 was read as Cneo AK release -1.2, ERp5 inh 1.3, Statin myotox sup 4.9, DENV2 CPE 63.1*, CFTR F508del cor -0.6 and PDI inh 0.6.
`COc1ccc(NC(=O)Nc2cccc3c2O[C@H](CN(C)S(=O)(=O)c2ccc(F)cc2)[C@@H](C)CN([C@@H](C)CO)C3=O)cc1` gave Cneo AK release 45.0, Statin myotox sup -12.5, DENV2 CPE 10.2 and CFTR F508del cor 1.2.
Cc1ccc(S(=O)(=O)N2CC[C@@H]3[C@@H](CO)Nc4ccc(C#Cc5ccc(F)cc5)cc4[C@@H]32)cc1 was read as Cneo AK release 11.2, ERp5 inh 1.7, Statin myotox sup -0.5, DENV2 CPE -3.9 and CFTR F508del cor 0.5.
For C[C@H](CO)N1C[C@H](C)[C@H](CN(C)S(=O)(=O)c2ccc(F)cc2)OCCCC[C@H](C)Oc2ccc(NC(=O)CCCN(C)C)cc2C1=O the results were Cneo AK release -15.4, ERp5 inh 1.0, DENV2 CPE 33.6* and CFTR F508del cor -1.6.
Screening CCCNC(=O)N1CC2(C1)CN(C(=O)Nc1ccc(F)cc1)[C@@H](CO)c1[nH]c3cc(OC)ccc3c12 returned ERp5 inh 0.1, DENV2 CPE 8.5 and CFTR F508del cor -1.2.
`C[C@@H]1CCCCO[C@H](CN(C)Cc2ccncc2)[C@@H](C)CN([C@H](C)CO)C(=O)c2cc(N(C)C)ccc2O1` gave Cneo AK release 109.5*, ERp5 inh -2.2, Statin myotox sup -0.4, DENV2 CPE -7.1 and CFTR F508del cor 3.0.
`C[C@H](CO)N1C[C@H](C)[C@H](CN(C)C(=O)Nc2ccc(F)cc2)Oc2c(NC(=O)c3nc4ccccc4s3)cccc2C1=O` gave Cneo AK release -1.5, ERp5 inh -4.1, DENV2 CPE 30.5* and CFTR F508del cor -1.0.
COc1cc(OC)cc(C(=O)OC/C(O)=C(\C#N)c2nc3ccccc3[nH]2)c1 was read as Cneo AK release 0.8, ERp5 inh 2.3, DENV2 CPE 60.5*, CFTR F508del cor 1.1 and PDI inh -2.6.
